Bioassay records (PubChem BioAssay)
Only some compounds are listed: those with a hit (about 4.7% of all), similar ones and a draw of the others.
Mdm2 MdmX PPI: inhibitors of human Mdm2/MdmX interaction. SaOS-2 split-luciferase Mdm2/MdmX complementation, luminescence. inhibition, % at 8 µM. 330,000 compounds, 3% hits;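 active = inhibition of at least 50% at 8 µM in the primary screen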
Jurkat NFkB inh: inhibitors of the PMA/ionomycin-induced NF-kB reporter in Jurkat cells; PMA/ionomycin-induced NF-kB luciferase reporter, luminescence; inhibition, % at 4 µM; 330,000 compounds, 0.53% hits; AID 435003; in the data active = inhibition above about 50%
IMP-1 inh-1: inhibitors of Pseudomonas aeruginosa IMP-1 metallo-beta-lactamase | purified IMP-1, nitrocefin hydrolysis, epi-absorbance fluorescence | inhibition, % at 5.6 µM | 290,000 compounds, 0.45% hits | AID 1556;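 active = inhibition above the mean plus 3 SD of all compounds in the same screening run, cut at about 4.5% in these data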;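 also: 0% = IMP-1 with DMSO and 100% = DMSO wells lacking enzyme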
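Material – recombinant IMP-1 enzyme, purified · Amount – IMP-1 0.2 nM before substrate addition · Medium – HEPES buffer pH 7.1 with ZnSO4 and Brij 35 · Timing – 25 °C, 15 min preincubation, 25 min reaction · Measured by – plate fluorescence quenching by hydrolysis product, ex 480/em 530 nm · Read-out – percent enzyme inhibition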
VIM-2 inhibitor: blocks Pseudomonas aeruginosa VIM-2 metallo-beta-lactamase | purified VIM-2, nitrocefin hydrolysis, epi-absorbance fluorescence | inhibition, % at 5.6 µM | 290,000 compounds, 0.89% hits;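 active = inhibition above the mean of all tested compounds plus 3 SD, cutoff set per screening run, cut at about 7.5% in these data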;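 also: red hydrolysis product quenches plate fluorescence so inhibitors raise well fluorescence; 0% = enzyme with DMSO and 100% = DMSO without enzyme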
697 NFkB inh: inhibitors of the PMA/ionomycin-induced NF-kB reporter in 697 B cells | 697 B-cell NF-kB luciferase reporter, 16 h | 330,000 compounds, 0.33% hits | inhibition, % at 4 µM; in the data active = inhibition above about 35%
aSyn UTR inh: 5' untranslated region of α-synuclein, MLPCN primary screen | 300,000 compounds, 0.82% hits | alpha-synuclein 5'UTR reporter, inhibitor activity | inhibition, % (tested at 7.5 µM) | AID 1813; in the data active = inhibition above about 60%;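 also: H4 neuroglioblastoma cells stably carrying SNCA 5'UTR luciferase fusion; 0% = DMSO wells and 100% = positive control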
IMP-1 inh-2: IMP-1 inhibition, counter-screen for VIM-2 inhibitors; shares compounds with VIM-2 inhibitor; inhibition, % at 5.6 µM; purified IMP-1, nitrocefin hydrolysis, epi-absorbance fluorescence; 1,300 tested, under 10 active; call rule not given here;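 also: 0% = enzyme with vehicle and 100% = vehicle without enzyme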
VIM-2 FRET ctr: inhibits VIM-2 in FRET assay to exclude epi-absorbance artifacts | shares compounds with VIM-2 inhibitor | purified VIM-2, CCF2 FRET substrate hydrolysis | inhibition, % at 5.6 µM | 1,300 compounds, 23% hits;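 active = inhibition above the mean of all tested compounds plus 3 SD, cut at about 19% in these data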;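 also: 0% = VIM-2 plus DMSO and 100% = no enzyme wells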
TEM-1 inh: blocks E. coli TEM-1 beta-lactamase in VIM-2 selectivity screen. shares compounds with VIM-2 inhibitor. Purified TEM-1, nitrocefin hydrolysis, epi-absorbance fluorescence. inhibition, % at 5.6 µM. 1,300 compounds, 3% hits. AID 1866;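 active = inhibition above that campaign's mean inhibition plus 3 SD, cut at about 0.46% in these data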;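 also: 0% = TEM-1 with DMSO and 100% = TEM-1 with 100 µM potassium clavulanate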
VIM-2 confirm 2: confirmation of P. aeruginosa VIM-2 metallo-beta-lactamase inhibitors. AID 2187. inhibition, % at 5.6 µM. purified VIM-2, nitrocefin hydrolysis, epi-absorbance. shares compounds with VIM-2 inhibitor. 1,300 compounds, 96% hits;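 active = inhibition of the VIM-2 beta-lactamase enzyme above about 11% from the earlier first-round screen, limit read from the data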;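 also: 0% = VIM-2 with DMSO and 100% = buffer wells without enzyme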
* = called active by the depositor; . = no result shown.

SMILES	Mdm2 MdmX PPI	Jurkat NFkB inh	IMP-1 inh-1	VIM-2 inhibitor	697 NFkB inh	aSyn UTR inh	IMP-1 inh-2	VIM-2 FRET ctr	TEM-1 inh	VIM-2 confirm 2
CC(c1ccco1)N(C(=O)c1ccc(C#N)cc1)c1ccccn1 (stereo unspecified)	-17.7	-9.8	-2.8	-0.2	15.3	-28.7	.	.	.	.
OC(CN1CCOCC1)(c1ccccc1)c1ccccn1 (stereo unspecified)	1.0	-14.5	-1.0	-0.8	10.4	-1.6	.	.	.	.
O=C1C(=Cc2ccco2)C(=O)c2ccccc21	9.0	1.9	-0.7	31.5*	-2.4	-11.7	-3.3	-3.7	-9.7	3.6
S=C(NCCc1ccccc1)Nc1ccc(N2CCCCC2)cc1	4.6	0.9	-5.3	-4.8	4.4	-30.5	.	.	.	.
N#Cc1c(NC(=O)CSc2nc(N)cc(=O)[nH]2)sc2c1CCCCCC2	25.2	14.2	-0.9	-1.7	-58.5	14.5	.	.	.	.
COc1cc(-c2nn3c(-c4ccccc4)nnc3s2)cc(OC)c1OC	18.8	-5.7	-3.0	18.1*	1.7	14.5	-2.4	38.5*	-5.4	36.5*
C=CCNC(=S)N/N=C(\C)c1ccc(-n2ccnc2)cc1	1.0	4.3	-1.0	66.4*	-10.3	-17.7	-2.8	-7.0	-7.7	80.4*
COC(=O)c1ccc(CSC2=NC[C@@H]3[C@@H]4C(=O)N(Cc5ccccc5)C(=O)[C@@H]4[C@](Cc4ccccc4)(C(=O)OC)N23)cc1	49.3	.	.	.	-13.1	.	.	.	.	.
CCOC(=O)C1CCCN(C(=O)c2ccc(NC(=O)CC3SC(N4CCCC4)=NC3=O)cc2)C1 (stereo unspecified)	14.6	-1.1	.	.	11.8	13.2	.	.	.	.
O=C(O)/C=C/C(=O)NNC(=O)c1cccc(Br)c1	35.0	3.2	-2.9	-1.0	6.4	0.8	.	.	.	.
COc1ccc(/C=N/n2c(-c3ccccc3)n[nH]c2=S)cc1	20.2	-7.1	-3.8	-2.0	-22.5	13.0	.	.	.	.
Cc1cccc(C(=O)Nc2nnc(SCC(=O)NCc3ccco3)s2)c1	0.3	-12.6	-0.6	17.9*	-37.1	-100.9	-3.1	36.6*	-6.5	24.4*
c1ccc(-c2noc(-c3cccc4ccccc34)n2)cc1	-191.1	-131.0	-1.2	-1.3	-179.4	-179.4	.	.	.	.
COc1ccccc1-n1c(-c2ccco2)n[nH]c1=S	-2.7	-5.6	-1.0	22.1*	15.0	4.2	-3.3	43.8*	-7.8	28.2*
Cc1ccccc1S(=O)(=O)Cc1ccc(C(=O)NCCCN2CCC(C)CC2)o1	12.7	4.4	-4.0	-1.5	9.4	-8.8	.	.	.	.
O=C(CSc1nnc(NC(=O)c2ccccc2F)s1)NC1CCCC1	19.3	5.3	-2.9	12.7*	-46.6	-34.5	-3.1	23.8*	-5.3	15.1*
CCNC(=O)COC(=O)c1cc(C)n(-c2ccccc2)c1C	-5.4	-21.5	-2.3	-1.4	1.4	-57.6	.	.	.	.
COc1ccc(C(=O)Nc2ccc(N3CCN(C)CC3)cc2)cc1[N+](=O)[O-]	-2.6	-17.3	-3.6	34.0*	10.2	-11.8	-2.7	-1.1	-6.7	59.6*
COc1ccc(N2CCN(C(=O)Cn3cnc4c(cnn4-c4ccccc4)c3=O)CC2)cc1	18.8	10.1	-2.6	4.3	-2.5	23.8	.	.	.	.
Cc1ccn(CC(=O)N2CCCC(N3CCN(c4cccc(Cl)c4)CC3)C2)n1 (stereo unspecified)	-1.0	-1.7	-4.0	-2.1	-13.9	-5.4	.	.	.	.
CCn1c2ccccc2c2nnc(SCCN3CCCCC3)nc21	2.1	3.1	-4.3	19.1*	-20.1	-20.7	-1.0	2.3	-0.8	21.5*
Cc1cccc(C(=O)OCC(=O)NC(=O)NCc2ccccc2)c1	-18.7	3.7	.	.	18.1	.	.	.	.	.
